Tn7 DDE FP = disrupts Tn7 cyclic peptide binding to fibrin D-Dimer-E complex; P02675; FP displacement of FITC-Tn7 peptide from fibrin DD(E); 0% = median of compound wells per plate; inhibition, % at 8.3 µM; actives 0.13% (n = 370,000); AID 720508;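 active = inhibition above the mean of compounds falling within the control limits plus 3 SD of them, cut at about 14% in these data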
Target sequence (P02675 whole entry, looked up): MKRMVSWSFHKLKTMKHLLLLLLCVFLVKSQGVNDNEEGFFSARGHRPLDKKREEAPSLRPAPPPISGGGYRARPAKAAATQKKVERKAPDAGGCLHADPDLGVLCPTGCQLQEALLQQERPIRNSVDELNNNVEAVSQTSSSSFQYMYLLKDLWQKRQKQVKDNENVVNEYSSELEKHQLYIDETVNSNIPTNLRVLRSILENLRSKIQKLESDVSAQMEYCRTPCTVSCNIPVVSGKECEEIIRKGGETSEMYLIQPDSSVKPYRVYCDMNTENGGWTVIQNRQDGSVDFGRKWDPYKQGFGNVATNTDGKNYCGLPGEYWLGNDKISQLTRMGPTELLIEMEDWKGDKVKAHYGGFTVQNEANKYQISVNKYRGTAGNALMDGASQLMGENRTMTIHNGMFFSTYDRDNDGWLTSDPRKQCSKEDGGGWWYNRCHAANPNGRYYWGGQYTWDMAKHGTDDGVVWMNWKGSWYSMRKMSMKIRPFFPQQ
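Assay system: human fibrin DD(E) protein / Input: 2 µM fibrin DD(E) / Benchmarks: high control of 10 µM Aha-Tn7 peptide / Measured by: fluorescence polarization of the labelled Tn7 tracer / Medium: Tris buffer with calcium and detergent, pH 7.8 / Timing: 10 min compound pre-incubation, 3 h probe incubation at room temperature / Repeats: one replicate per compound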
Tn6 DDE FP = inhibitors of Tn6 peptide binding to human fibrin DD(E). P02675. Fibrin DD(E) TRITC-Tn6 fluorescence polarization displacement. inhibition, % at 8.3 µM. actives 0.21% (n = 370,000). AID 720509;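 active = inhibition above a per-campaign cutoff: mean of compounds within control limits plus 3 SD, cut at about 15% in these data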
ADAM17 inh = inhibits human ADAM17. recombinant ADAM17, EDANS/DABCYL FRET peptide cleavage. actives 0.83% (n = 370,000). AID 720648. inhibition, % at 6.95 µM. P78536;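 active = inhibition above the mean of compounds lying between control limits plus 3 SD, set per campaign, cut at about 8.5% in these data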
ADAM10 inh = ADAM10 inhibition, QFRET primary screen | O14672 | recombinant ADAM10, EDANS/DABCYL FRET peptide cleavage, 3 h | inhibition, % at 7 µM | actives 0.62% (n = 370,000);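 active = inhibition above a per-campaign cutoff equal to the mean of compounds falling between control-based bounds plus 3 SD, cut at about 20% in these data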
MT1-MMP act inh = inhibitors of human MT1-MMP activation. HT1080 RFP-PRO-GFP cells, GFP/RFP ratio fluorescence, overnight; percent of plate control window, DMSO zero. GFP/RFP ratio change, % at 20 µM. actives 0.061% (n = 360,000);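 active = GFP/RFP ratio change of at least 30% with cell ATP level not reduced by more than half and red fluorescence within 50% of control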
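Material: RFP-PRO-GFP reporter HT1080 cells. Dosing: single-point 20 µM compound, 1% DMSO. Controls: DMSO and RFP-L50D-GFP cell wells. Timing: cells overnight before dosing, compound overnight, 37 °C, 5% CO2. Measure: GFP/RFP fluorescence ratio.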
Tn6 DDE ctr = counter-screen hit for Tn6 peptide-fibrin DD(E) binding disruption; shares compounds with Tn6 DDE FP; TRITC-Tn6 fluorescence polarization displacement; 0% = median of compound wells, not DMSO; inhibition, % at 8.3 µM; actives 2% (n = 680);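 active = inhibition above the mean of test compounds lying between the control limits plus 3 SD of those, cut at about 14% in these data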
Tn6 DDE conf = confirmation of inhibitors of Tn6 binding to human fibrin DD(E); shares compounds with Tn6 DDE FP; FP displacement of TRITC-Tn6 peptide from DD(E); 0% = per-plate median of test wells; inhibition, % at 8.3 µM; actives 10% (n = 680);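 active = inhibition above the mean of compounds lying within the control limits plus 3 SD, cut at about 16% in these data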
A number is an active result; 0 = inactive; - = no result given; + = active, no number. The list is not random: actives were taken first. Their share in the collection is about 1.6%.

SMILES | Tn7 DDE FP | Tn6 DDE FP | ADAM17 inh | ADAM10 inh | MT1-MMP act inh | Tn6 DDE ctr | Tn6 DDE conf
COc1ccc(-n2c(SCC(=O)NNC(=S)Nc3ccc(C)cc3)nnc2-c2ccccc2)cc1 | 0 | 0 | 0 | 0 | - | - | -
N#CCC[C@@H]1CC[C@]2(CCCN(Cc3ccc(Cl)cc3)C2)O1 | 0 | 0 | 0 | 0 | - | - | -
COC(=O)[C@H]1C[C@@]2(N3CCCC3)c3ccccc3N[C@H]2N1S(=O)(=O)c1ccc([N+](=O)[O-])cc1 | 0 | 0 | 0 | 0 | - | - | -
COc1ccc(N2CCN(C(=O)C3CCN(S(=O)(=O)c4ccc5c(c4)CC(C)N5C(=O)C4CC4)CC3)CC2)cc1 (configuration not stated) | 0 | 0 | 0 | 0 | - | - | -
COC(=O)[C@]12C[C@H](CC(=O)NCc3ccccc3)C(=O)N(CCc3ccc(OC)c(OC)c3)C1=C[C@H](C(C)C)O[C@@H]2C1CC1 | 0 | 0 | 0 | 0 | - | - | -
Cc1ccc(Cn2ccsc2=NC(=O)COC(=O)c2ccc(NC(=O)CC#N)cc2)cc1 | 0 | 16 | 0 | 0 | 0 | 0 | 0
Cn1c(N)c(S(=O)(=O)N2CCN(c3cccc(Cl)c3)CC2)c(=O)n(C)c1=O | 0 | 16 | 0 | 0 | 0 | 0 | 0
COC(=O)[C@]12C[C@H](CC(=O)N3CCOCC3)C(=O)N(Cc3ccc4c(c3)OCO4)C1=C[C@H](C(C)(C)C)O[C@@H]2C | 0 | 0 | 0 | 0 | - | - | -
COC(=O)[C@]12C=CCN1[C@H](c1ccc(C(F)(F)F)cc1)c1c(c3ccccc3n1S(=O)(=O)c1ccc(C)cc1)C2 | 0 | 17 | 0 | 0 | - | 0 | 0
Cc1cc2c(NC(=O)CCCC(=O)O)cccc2nn1 | 0 | 0 | 0 | 0 | 0 | - | -
Cc1ccc(C(=O)NCC(=O)OC(C)C(=O)NC2CCCc3ccccc32)cc1 (configuration not stated) | 0 | 16 | 0 | 0 | 0 | 0 | 0
COc1ccc(CC(=O)NC(=S)Nc2ccc(S(N)(=O)=O)cc2)cc1 | 0 | 0 | 0 | 0 | 0 | - | -
CC(=O)c1cccc(OCc2cc(C(=O)N3C[C@@H](C)O[C@@H](C)C3)no2)c1 | 0 | 20 | 0 | 0 | 0 | 0 | 0
CN1C2CCC1/C(=C\c1ccc(F)cc1)C(=O)/C2=C/c1ccc(F)cc1 | 0 | 0 | 0 | 0 | 0 | - | -
CCOC(=O)NC(=O)CSc1nc(C)cc(C(F)(F)F)c1C#N | 0 | 15 | 0 | 0 | 0 | 0 | 0
Cc1nnc2sc(-c3cccc4ccccc34)nn12 | 0 | 17 | 0 | 0 | 0 | 0 | 0
CCOC(=O)Nc1ccc2c(c1)Cc1cc([N+](=O)[O-])ccc1-2 | 0 | 17 | 0 | 0 | 0 | 0 | 0
COc1ccccc1CCn1cnc(-c2cccc(Cl)c2)c1CC(C)C | 0 | 0 | 0 | 0 | - | - | -
COc1ccc(C2CC(c3ccccc3)=NN2C(=O)c2ccc(F)cc2)cc1 (configuration not stated) | 0 | 0 | 0 | 0 | 0 | - | -
CC1(OC(=O)c2ccco2)C(=O)C=C2C=C(C3CC3)OC=C2C1=O (configuration not stated) | 0 | 28 | 0 | 0 | 0 | 0 | 18
CC(Oc1ccc(F)cc1)C(O)CCN(C)C (configuration not stated) | 0 | 24 | 0 | 0 | 0 | 0 | 0
COC(=O)c1c[nH]c(=O)c2ccccc12 | 0 | 16 | 0 | 0 | 0 | 0 | 0
Cc1ccc(Cl)cc1NC1=C/C(=N\S(=O)(=O)c2cccs2)c2ccccc2C1=O | 0 | 53 | 0 | 0 | 0 | 0 | 0
CS(=O)(=O)N(CC(=O)O)c1ccc(C23CC4CC(CC(C4)C2)C3)cc1 | 0 | 0 | 0 | 0 | 0 | - | -
CCOc1ccc(Nc2ccc(N)c(S(=O)(=O)O)c2)cc1 | 0 | 22 | 0 | 0 | 0 | 0 | 0
SMILES | Tn7 DDE FP | Tn6 DDE FP | ADAM17 inh | ADAM10 inh | MT1-MMP act inh | Tn6 DDE ctr | Tn6 DDE conf
Cc1ccccc1NC(=O)OCCN1CCCC12CCC(c1ccccc1)CC2 (configuration not stated) | 0 | 0 | 0 | 0 | - | - | -
CCC[C@H]1[C@@H](NC(=O)c2ccc(C)cc2)CC[C@@]23CCCN2C(=O)CCC[C@@H]13 | 0 | 0 | 0 | 0 | - | - | -
Cc1c(Cl)cn2c(=O)cc(CN3CCN(c4ccccc4)CC3)nc2c1Cl | 0 | 15 | 0 | 0 | 0 | 0 | 0
C[C@H]1[C@H](c2ccccc2)Oc2cccc(NCCc3ccccc3)c2S(=O)(=O)N1Cc1cccc(Cl)c1 | 0 | 0 | 0 | 0 | - | - | -
Cc1ccc(OCCn2c(CCNC(=O)c3ccc(F)cc3F)nc3ccccc32)cc1 | 0 | 0 | 0 | 0 | - | - | -
COC1=C[C@H](C(=O)NCc2ccccn2)[C@@]2(C)Cc3ccccc3[C@H]2CC1=O | 0 | 0 | 0 | 0 | - | - | -
CCOc1ccc(CCNC(=O)c2cc3sc(Cl)cc3n2C)cc1OCC | 0 | 34 | 0 | 0 | 0 | 0 | 0
COC(=O)[C@]12C=CCN1[C@@H](c1ccc(Cl)cc1)c1c(c3ccccc3n1S(=O)(=O)c1ccc(C)cc1)C2 | 0 | 28 | 0 | 0 | - | 0 | 0
CC(C)CNC(=O)OCc1cn(Cc2ccc(Cl)cc2)nn1 | 0 | 0 | 0 | 0 | - | - | -
Cc1cc2c(NC(=O)Nc3ccc(C(F)(F)F)cc3)cccc2nn1 | 0 | 108 | 0 | 0 | 0 | 0 | 0
COc1ccc(/C=N\NC(=O)Cc2cccn2C)cc1OCc1ccccc1 | 0 | 0 | 0 | 0 | - | - | -
CCCC(=O)OC[C@H]1CN(C2CCCC2)S(=O)(=O)c2c(F)cccc2O1 | 0 | 0 | 0 | 0 | - | - | -
O=C(Cn1cc2c(n1)CCCCC2)Nc1c(F)cc(F)cc1Br | 0 | 17 | 0 | 0 | 0 | 0 | 0
CC(=O)Oc1ccc(N2C(=O)CCC2=O)cc1 | 0 | 0 | 0 | 0 | 0 | - | -
COc1ccc(CN2C3=N[C@H](c4ccccc4)CC(=O)N3/C(=C\c3ccccc3)C2c2ccco2)c(OC)c1 (some centres not stated) | 0 | 0 | 0 | 0 | - | - | -
CC1CCc2c(sc(NC(=O)Cn3nc(C(F)(F)F)c4c3CCCCC4)c2C#N)C1 (configuration not stated) | 0 | 17 | 0 | 0 | 0 | 0 | 0
O=C(CCN1CCOCC1)N1CCCC(Nc2ccc(F)cc2)C1 (configuration not stated) | 0 | 15 | 0 | 0 | 0 | 0 | 0
Cc1ccc(C(=O)NCc2ccco2)cc1S(=O)(=O)N1CCCCC1 | 0 | 0 | 0 | 0 | 0 | - | -
Cc1c(C)n(C)c2ccc(C(=O)NCc3cccs3)cc12 | 0 | 35 | 0 | 0 | 0 | 0 | 0
CC(NCc1ccco1)C(=O)N1CCCN(C)CC1 (configuration not stated) | 0 | 0 | 0 | 0 | - | - | -
